Reference: ChEMBL document CHEMBL5390324, “Synthesis of 9-Cinnamyl-9H-purine Derivatives as Novel TLR4/MyD88/NF-κB Pathway Inhibitors for Anti-inflammatory Effects” (ACS Med Chem Lett, 2023)
Active and inactive are the calls of the source. The rule behind the calls is not given here.

Key:
[1] = tested on: RAW264.7; assay: Antiinflammatory activity in mouse RAW264.7 cells assessed as inhibition of LPS-stimulated nitric oxide production at 20 uM preincubated for 2 hrs followed by LPS stimulation for 24 hrs by Griess reagent based assay relative to control; assay type: functional; settings: time 26 hrs
Summary of the method: (§1)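 RAW264.7 cells pretreated 2 h with compound, then LPS (500 ng/mL) 24 h. Nitrite in culture supernatant measured with Griess reagent (1% sulfanilamide in 5% H3PO4, 0.1% N-(1-naphthyl)ethylenediamine dihydrochloride). Inhibition % as mean ± SEM of triplicates; negative values denote enhancement of NO.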

[2] = tested on: RAW264.7; assay: Antiinflammatory activity in mouse RAW264.7 cells assessed as inhibition of LPS-stimulated nitric oxide production at 10 uM preincubated for 2 hrs followed by LPS stimulation for 24 hrs by Griess reagent based assay relative to control; assay type: functional; settings: time 26 hrs; summary of the method: as §1
[3] = tested on: RAW264.7; assay: Antiinflammatory activity in mouse RAW264.7 cells assessed as inhibition of nitric oxide production incubated for 2 hrs by Griess reagent based assay; assay type: functional, cell-based; summary of the method: as §1
[4] = tested on: RAW264.7; assay: Antiinflammatory activity in mouse RAW264.7 cells assessed as inhibition of LPS-stimulated nitric oxide production preincubated for 2 hrs followed by LPS stimulation for 24 hrs by Griess reagent based assay; assay type: functional, cell-based; settings: for inhibition: time 26.0 hrs; summary of the method: as §1
[5] = tested on: RAW264.7; assay: Antiinflammatory activity in LPS-stimulated mouse RAW264.7 cells assessed as reduction in COX-2 level at 10 to 30 uM preincubated for 2 hrs followed by LPS stimulation for 20 hrs by Western blot analysis; assay type: functional, cell-based; settings: dose 10-30 µM, time 22.0 hrs
Summary of the method: (§2)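 RAW264.7 cells pretreated 2 h with compound, then LPS (200 ng/mL) for 20 h. iNOS and COX-2 protein assessed by Western blot.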

[6] = species on record: Mus musculus; assay: Antiinflammatory activity in DNCB-stimulated atopic dermatitis BALB/c mouse model assessed as reduction in dermal thickness of ear at 0.5 % pretreated for 30 mins followed by DNCB re-treatment measured after 3 hrs by H and E staining based microscopic analysis; assay type: functional, organism-based; settings: time 3.5 hrs
Summary of the method: (§3)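 DNCB-induced atopic dermatitis model in mouse ears, lesions peaking day 7 after sensitization; test agent applied at 0.5%. Ear thickness measured daily with a digimatic micrometer; ear lesions photographed. Ear specimens H&E-stained and examined microscopically for epidermal and dermal thickness and inflammatory cell infiltration. Mean ± SEM.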

[7] = tested on: RAW264.7; assay: Antiinflammatory activity in LPS-stimulated mouse RAW264.7 cells assessed as inhibition in IL-6 level at 3 to 30 uM preincubated for 2 hrs followed by LPS stimulation for 24 hrs by ELISA; assay type: functional, cell-based; settings: dose 3-30 µM, time 26.0 hrs
Summary of the method: (§4)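 RAW264.7 macrophages pretreated 2 h with compound, or Bay11-7082 as positive control, then LPS (500 ng/mL) for 24 h. IL-6, IL-1β and TNF-α in supernatants quantified by ELISA. Mean ± SEM.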

[8] = tested on: RAW264.7; assay: Cytotoxicity against mouse RAW264.7 cells at 3 to 30 uM by MTS assay; assay type: toxicity, cell-based; settings: raw264.7, 30 µM, dose 3-30 µM
Summary of the method: (§5)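 MTS viability assay in RAW264.7 and 293T cells at 3, 10 and 30 μM.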

[9] = tested on: HEK-293T; assay: Cytotoxicity against HEK293T cells at 3 to 30 uM by MTS assay; assay type: toxicity, cell-based; settings: human, dose 3-30 µM; summary of the method: as §5
[10] = tested on: HEK-293T; assay: Antiinflammatory activity in HEK293T cells transfected with NF-kappaB (unknown origin) assessed as inhibition in NF-kB transcription at 3 to 30 uM preincubated for 2 hrs followed by PMA stimulation for 24 hrs by SEAP reporter gene based Quanti-blue assay; assay type: functional, cell-based; settings: Homo sapiens, dose 3-30 µM, time 26.0 hrs
Summary of the method: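 293T cells on poly-D-lysine-coated wells transfected overnight with pNF-κB-SEAP. Treated with compound for 2 h, then PMA (50 ng/mL) for 24 h. Bay 11-7082 (20 μM) served as NF-κB inhibitor control. SEAP activity read with QUANTI-Blue. Mean ± SEM.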

[11] = species on record: Mus musculus; assay: Antiinflammatory activity in DNCB-stimulated atopic dermatitis BALB/c mouse model assessed as reduction in infiltration of inflammatory cells of ear at 0.5 % pretreated for 30 mins followed by DNCB re-treatment measured after 3 hrs by H and E staining based microscopic analysis; assay type: functional, organism-based; settings: time 3.5 hrs; summary of the method: as §3
[12] = species on record: Mus musculus; assay: Antiinflammatory activity in DNCB-stimulated atopic dermatitis BALB/c mouse model assessed as reduction in ear swelling at 0.5 % pretreated for 30 mins followed by DNCB re-treatment measured after 3 hrs; assay type: functional, organism-based; settings: time 3.5 hrs; summary of the method: as §3
[13] = tested on: RAW264.7; assay: Antiinflammatory activity in LPS-stimulated mouse RAW264.7 cells assessed as reduction in iNOS level at 10 to 30 uM preincubated for 2 hrs followed by LPS stimulation for 20 hrs by Western blot analysis; assay type: functional, cell-based; settings: dose 10-30 µM, time 22.0 hrs; summary of the method: as §2
[14] = species on record: Mus musculus; assay: Antiinflammatory activity in DNCB-stimulated atopic dermatitis BALB/c mouse model assessed as reduction in skin lesion at 0.5 % pretreated for 30 mins followed by DNCB re-treatment measured after 3 hrs; assay type: functional, organism-based; settings: time 3.5 hrs; summary of the method: as §3
[15] = tested on: RAW264.7; assay: Antiinflammatory activity in mouse RAW264.7 cells assessed as inhibition of NF-kappaB translocation from cytosol to nucleus at 30 uM preincubated for 2 hrs followed by LPS stimulation for 2 hrs by immunofluorescence staining analysis; assay type: functional, cell-based; settings: time 4.0 hrs
Summary of the method: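 RAW264.7 cells in glass chamber wells overnight, treated 2 h with compound (30 μM) or Bay (20 μM), then LPS for 2 h. Immunostained for NF-κB p65 with Alexa Fluor 488 secondary; nuclei counterstained with DAPI in antifade medium; fluorescence imaging.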

[16] = tested on: RAW264.7; assay: Antiinflammatory activity in LPS-stimulated mouse RAW264.7 cells assessed as inhibition in IL-1beta level at 3 to 30 uM preincubated for 2 hrs followed by LPS stimulation for 24 hrs by ELISA; assay type: functional, cell-based; settings: dose 3-30 µM, time 26.0 hrs; summary of the method: as §4
[17] = species on record: Mus musculus; assay: Antiinflammatory activity in DNCB-stimulated atopic dermatitis BALB/c mouse model assessed as reduction in epidermal thickness of ear at 0.5 % pretreated for 30 mins followed by DNCB re-treatment measured after 3 hrs by H and E staining based microscopic analysis; assay type: functional, organism-based; settings: time 3.5 hrs; summary of the method: as §3
[18] = tested on: RAW264.7; assay: Antiinflammatory activity in LPS-stimulated mouse RAW264.7 cells assessed as inhibition in TNF-alpha level at 3 to 30 uM preincubated for 2 hrs followed by LPS stimulation for 24 hrs by ELISA; assay type: functional, cell-based; settings: dose 3-30 µM, time 26.0 hrs; summary of the method: as §4
[19] = molecular target: TLR4-MyD88 (Mus musculus) (UniProt Q9QUK6+P22366); assay: Inhibition of TLR4-MyD88 interaction in mouse RAW264.7 cells at 30 uM preincubated for 2 hrs followed by LPS stimulation for 24 hrs by co-immunoprecipitation analysis; assay type: cell-based; settings: time 26.0 hrs
Chain of TLR4-MyD88 (Mus musculus) (P22366 whole entry, looked up): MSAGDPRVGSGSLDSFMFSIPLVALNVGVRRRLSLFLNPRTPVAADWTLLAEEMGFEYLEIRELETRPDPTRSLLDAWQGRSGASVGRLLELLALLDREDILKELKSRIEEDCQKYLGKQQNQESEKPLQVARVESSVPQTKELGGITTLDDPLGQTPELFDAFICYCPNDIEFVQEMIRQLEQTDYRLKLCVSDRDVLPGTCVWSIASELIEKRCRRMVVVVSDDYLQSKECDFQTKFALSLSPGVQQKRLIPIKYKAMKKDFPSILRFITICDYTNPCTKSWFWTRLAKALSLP
Chain of TLR4-MyD88 (Mus musculus) (Q9QUK6 whole entry, looked up): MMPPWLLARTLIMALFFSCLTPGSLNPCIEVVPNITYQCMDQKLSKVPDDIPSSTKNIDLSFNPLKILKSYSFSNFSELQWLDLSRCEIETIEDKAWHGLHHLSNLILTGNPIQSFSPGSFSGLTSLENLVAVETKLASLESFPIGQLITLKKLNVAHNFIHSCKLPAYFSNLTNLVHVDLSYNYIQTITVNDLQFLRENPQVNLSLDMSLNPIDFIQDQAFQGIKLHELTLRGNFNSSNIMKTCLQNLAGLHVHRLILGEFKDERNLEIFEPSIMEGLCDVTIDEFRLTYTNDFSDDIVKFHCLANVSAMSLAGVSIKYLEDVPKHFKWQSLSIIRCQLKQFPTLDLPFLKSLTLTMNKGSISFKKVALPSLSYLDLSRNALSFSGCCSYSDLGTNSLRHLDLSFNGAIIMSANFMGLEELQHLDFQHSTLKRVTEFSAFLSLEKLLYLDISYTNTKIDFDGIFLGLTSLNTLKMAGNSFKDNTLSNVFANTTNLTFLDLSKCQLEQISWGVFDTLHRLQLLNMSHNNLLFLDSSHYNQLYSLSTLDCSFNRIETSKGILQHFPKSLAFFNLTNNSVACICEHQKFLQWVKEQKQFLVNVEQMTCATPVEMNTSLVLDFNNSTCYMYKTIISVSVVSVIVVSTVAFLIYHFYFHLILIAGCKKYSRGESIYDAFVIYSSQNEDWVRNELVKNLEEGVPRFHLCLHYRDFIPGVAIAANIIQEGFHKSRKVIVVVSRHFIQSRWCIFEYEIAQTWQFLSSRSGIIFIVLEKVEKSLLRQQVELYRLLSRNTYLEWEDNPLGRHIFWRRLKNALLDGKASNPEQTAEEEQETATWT
Summary of the method: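 RAW264.7 cells treated with compound at 30 μM for 2 h, then LPS (500 ng/mL) for 24 h. Lysates immunoprecipitated with MyD88- or TLR4-specific antibodies on protein A/G agarose beads; immunocomplexes probed by Western blot for TLR4 or MyD88.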

Compound | inhibition at 20 µM [1] [%] | inhibition at 10 µM [2] [%] | further results
Cc1ccc(/C=C/Cn2cnc3c(Cl)nc(F)nc32)cc1 | 60.5 | 31.1 | –
Fc1ccc(C2CC2Cn2cnc3c(Cl)nc(Cl)nc32)cc1 (stereo not given) | 17.1 | 4.11 | –
Clc1nc(Cl)c2ncn(C/C=C/c3ccccc3)c2n1 | 34.7 | 22.2 | –
CNc1ncnc2c1ncn2C/C=C/c1ccc(C)cc1 | -15.7 | -7 | inhibition [3]: inactive; inhibition [4]: inactive
Clc1ncnc2c1ncn2C/C=C/c1ccccc1 | 14.8 | 15.1 | –
Cc1ccc(/C=C/Cn2cnc3c(Cl)nc(Cl)nc32)cc1 | 60.4 | 31.9 | Activity [5]: Active; Activity [6]: Active; inhibition [7]: Active; Activity [8]: Non-Toxic; Activity [9]: Non-Toxic; inhibition [10]: Active; Activity [11]: Active; IC50 [4]: 6.4 µM; Activity [12]: Active; Activity [13]: Active; Activity [14]: Active; inhibition [15]: Active; inhibition [16]: Active; Activity [17]: Active; inhibition [18]: Active; inhibition [19]: Active
Oc1ccc(/C=C/c2cc(O)cc(O)c2)cc1 [RESVERATROL] | 38.6 | 26.6 | Activity [8]: Non-Toxic; Activity [9]: Non-Toxic; IC50 [4]: 26.4 µM
Cc1ccc(/C=C/Cn2cnc3c(N)ncnc32)cc1 | -7.73 | 0.48 | inhibition [3]: inactive; inhibition [4]: inactive
ONc1nc(Cl)nc2c1ncn2C/C=C/c1ccccc1 | 51.2 | 57.4 | –
Nc1nc(Cl)nc2c1ncn2CC1CC1c1ccc(F)cc1 (stereo not given) | 1.56 | -6.22 | inhibition [3]: inactive; inhibition [4]: inactive
Fc1ccc(/C=C/Cn2cnc3c(Cl)nc(Cl)nc32)cc1 | 40.5 | 29.3 | –
CNc1nc(Cl)nc2c1ncn2C/C=C/c1ccccc1 | 34.7 | 26.8 | –
Nc1nc(Cl)nc2c1ncn2C/C=C/c1ccc(F)cc1 | 24.1 | 13.9 | –
Nc1ncnc2c1ncn2C/C=C/c1ccccc1 | -13.3 | -3.38 | inhibition [3]: inactive; inhibition [4]: inactive
Cc1ccc(/C=C/Cn2cnc3c(Cl)ncnc32)cc1 | 12.1 | 13.5 | –
CNc1nc(Cl)nc2c1ncn2CC1CC1c1ccc(F)cc1 (stereo not given) | 11.9 | 11.2 | –
CNc1ncnc2c1ncn2C/C=C/c1ccc(F)cc1 | 2.9 | 0.97 | –
Cc1ccc(/C=C/Cn2cnc3c(NO)nc(Cl)nc32)cc1 | 40.9 | 36.8 | –
Nc1ncnc2c1ncn2C/C=C/c1ccc(F)cc1 | -19.3 | -17.1 | inhibition [3]: inactive; inhibition [4]: inactive
Fc1ccc(/C=C/Cn2cnc3c(Cl)ncnc32)cc1 | 30.2 | 11.6 | –
CNc1ncnc2c1ncn2C/C=C/c1ccccc1 | 33.4 | 19.3 | –
ONc1nc(Cl)nc2c1ncn2C/C=C/c1ccc(F)cc1 | 17.6 | 4.59 | –
CNc1nc(Cl)nc2c1ncn2C/C=C/c1ccc(C)cc1 | 34.6 | 28.4 | –
CNc1nc(Cl)nc2c1ncn2C/C=C/c1ccc(F)cc1 | 36.5 | 28.2 | –
Nc1nc(Cl)nc2c1ncn2C/C=C/c1ccccc1 | 2.46 | -5.27 | inhibition [3]: inactive; inhibition [4]: inactive
Cc1ccc(/C=C/Cn2cnc3c(N)nc(Cl)nc32)cc1 | 11.2 | 11.9 | –
Cc1ccc(/C=C/Cn2cnc3c(F)nc(F)nc32)cc1 | 12.1 | 5.88 | –
